# Key:
# [1] = Chemical stability in aqueous buffer containing 5% DMSO and 5% tween 80 at pH 1.2 assessed as compound recovery in anoxic conditions after 3 hrs by UPLC analysis; type: physicochemical; conditions: read-out: Stability
# Outline: (§1)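 Stability at 37 °C in aqueous buffer with 5% DMSO and 5% Tween 80 at pH 1.2, 6.8 or 7.4; percent recovery by HPLC/UPLC on BEH C18 column, water+0.1% TFA/acetonitrile gradient from 40% to 95% acetonitrile over 8 min, room temperature.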
# [2] = Chemical stability in aqueous buffer containing 5% DMSO and 5% tween 80 at pH 6.8 assessed as compound recovery in anoxic conditions after 24 hrs by UPLC analysis; type: physicochemical; conditions: read-out: Stability; outline: as §1
# [3] = Chemical stability in aqueous buffer containing 5% DMSO and 5% tween 80 at pH 7.4 assessed as compound recovery in anoxic conditions after 24 hrs by UPLC analysis; type: physicochemical; conditions: read-out: Stability; outline: as §1
# [4] = Chemical stability in aqueous buffer containing 5% DMSO and 5% tween 80 at pH 1.2 assessed as compound recovery in anoxic conditions after 12 hrs by UPLC analysis; type: physicochemical; conditions: pH 1.2, 12 h; outline: as §1
# NCI-H460 = experiment: Antiproliferative activity against human NCI-H460 cells incubated for 24 hrs drug exposure measured after 48 hrs of recovery by sulforhodamine B assay; type: functional, cell-based
# [5] = Solubility in water; type: physicochemical; conditions: buffer
# A-431 = experiment: Antiproliferative activity against human A431 cells incubated for 24 hrs drug exposure measured after 48 hrs of recovery by sulforhodamine B assay; type: functional, cell-based
# [6] = Chemical stability in aqueous buffer containing 5% DMSO and 5% tween 80 at pH 6.8 assessed as compound recovery in anoxic conditions after 6 hrs by UPLC analysis; type: physicochemical; conditions: read-out: Stability; outline: as §1
# [7] = Chemical stability in aqueous buffer containing 5% DMSO and 5% tween 80 at pH 7.4 assessed as compound recovery in anoxic conditions after 6 hrs by UPLC analysis; type: physicochemical; conditions: read-out: Stability; outline: as §1
# Plasma [8] = experiment: Prodrug conversion in mouse plasma assessed as drug concentration at 0.5 hrs; type: ADME, cell-free
# Outline: (§2)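 Prodrugs already shown stable at pH 1.2, 6.8 and 7.4 were incubated in murine plasma and sampled over time up to 6 h. A parallel incubation used murine plasma pretreated with the esterase inhibitor PMSF (phenylmethyl sulfonyl fluoride).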
# Plasma [9] = experiment: Prodrug conversion in mouse plasma assessed as drug concentration at 0.5 hrs in presence of esterase inhibitor PMSF; type: ADME, cell-free
# Outline: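 Prodrug incubated with murine plasma pretreated with the esterase inhibitor PMSF, run alongside untreated plasma; release of parent followed over time.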
# Plasma [10] = experiment: Prodrug conversion in mouse plasma assessed as drug concentration at 1 hr; type: ADME, cell-free; outline: as §2
# Plasma [11] = experiment: Prodrug conversion in mouse plasma assessed as drug concentration at 3 hrs; type: ADME, cell-free; outline: as §2
# Plasma [12] = experiment: Prodrug conversion in mouse plasma assessed as drug concentration at 6 hrs; type: ADME, cell-free; outline: as §2
# Plasma [13] = experiment: Prodrug conversion in mouse plasma assessed as drug concentration at 6 hrs in presence of esterase inhibitor PMSF; type: ADME, cell-free; outline: as §2
remaining at 3 h [1] [%],remaining at 24 h [2] [%],remaining at 24 h [3] [%],Stability [4],IC50 (NCI-H460) [nM],solubility [5],IC50 (A-431) [nM],remaining at 6 h [6] [%],remaining at 6 h [7] [%],Drug metabolism (Plasma [8]) [%],Drug metabolism (Plasma [9]) [%],Drug metabolism (Plasma [10]) [%],Drug metabolism (Plasma [11]) [%],Drug metabolism (Plasma [12]) [%],Drug metabolism (Plasma [13]) [%],SMILES
> 99,> 99,> 99,Stable,8400,Insoluble,,,,,,,,,,O=C(O)/C=C/c1ccc(-c2ccc(OCN3C(=O)c4ccccc4C3=O)c(C34CC5CC(CC(C5)C3)C4)c2)cc1
,,,Stable,4200,Insoluble,,,,,,,,,,COCCOCOc1ccc(-c2ccc(/C=C/C(=O)O)cc2)cc1C12CC3CC(CC(C3)C1)C2
> 99,> 99,> 99,Stable,170,Insoluble,330,,,,,,,,,O=C(O)/C=C/c1ccc(-c2ccc(OC(=O)COCCOCCOCC(=O)O)c(C34CC5CC(CC(C5)C3)C4)c2)cc1
,,,Stable,7800,Insoluble,,,,,,,,,,CCCCC/C=C/C/C=C/CCCCCCCC(=O)Oc1ccc(-c2ccc(/C=C/C(=O)O)cc2)cc1C12CC3CC(CC(C3)C1)C2
> 99,85,64,Stable,240,Insoluble,410,98,89,,,,,,,CN1CCN(CCCC(=O)Oc2ccc(-c3ccc(/C=C/C(=O)O)cc3)cc2C23CC4CC(CC(C4)C2)C3)CC1
> 99,39,12,Stable,510,Insoluble,410,92,62,,,,,,,CC(C)[C@H](N)C(=O)Oc1ccc(-c2ccc(/C=C/C(=O)O)cc2)cc1C12CC3CC(CC(C3)C1)C2.Cl
> 99,> 99,> 99,Stable,5000,Insoluble,,,,,,,,,,CC(C)NC(=O)Oc1ccc(-c2ccc(/C=C/C(=O)O)cc2)cc1C12CC3CC(CC(C3)C1)C2
> 99,> 99,> 99,Stable,260,Insoluble,530,,,,,,,,,CC(=O)Oc1ccc(-c2ccc(/C=C/C(=O)O)cc2)cc1C12CC3CC(CC(C3)C1)C2
> 99,> 99,> 99,Stable,320,Insoluble,,,,,,,,,,CCCOC(=O)OCOc1ccc(-c2ccc(/C=C/C(=O)O)cc2)cc1C12CC3CC(CC(C3)C1)C2
> 99,> 99,> 99,Stable,> 10000,Insoluble,,,,,,,,,,O=C(O)/C=C/c1ccc(-c2ccc(OCCN3CCOCC3)c(C34CC5CC(CC(C5)C3)C4)c2)cc1
> 99,> 99,> 99,Stable,850,Insoluble,,,,,,,,,,N#CCOc1ccc(-c2ccc(/C=C/C(=O)O)cc2)cc1C12CC3CC(CC(C3)C1)C2
> 99,> 99,62,Stable,100,Insoluble,400,,88,97.02,87.31,96.87,96.66,96.31,97.77,NC1(C(=O)Oc2ccc(-c3ccc(/C=C/C(=O)O)cc3)cc2C23CC4CC(CC(C4)C2)C3)CC1.O=C(O)C(F)(F)F
> 99,> 99,> 99,Stable,850,Insoluble,,,,100,43.95,100,100,100,99.76,O=C(O)/C=C/c1ccc(-c2ccc(OC(=O)C3CC3)c(C34CC5CC(CC(C5)C3)C4)c2)cc1
> 99,> 99,> 99,Stable,1540,Insoluble,,,,,,,,,,CCCCCCCCCCC(=O)Oc1ccc(-c2ccc(/C=C/C(=O)O)cc2)cc1C12CC3CC(CC(C3)C1)C2
> 99,> 99,> 99,Stable,1390,Insoluble,,,,,,,,,,CCCCCCCCCCCNC(=O)Oc1ccc(-c2ccc(/C=C/C(=O)O)cc2)cc1C12CC3CC(CC(C3)C1)C2

SMILES,remaining at 3 h [1] [%],remaining at 24 h [2] [%],remaining at 24 h [3] [%],Stability [4],IC50 (NCI-H460) [nM],solubility [5],IC50 (A-431) [nM],remaining at 6 h [6] [%],remaining at 6 h [7] [%],Drug metabolism (Plasma [8]) [%],Drug metabolism (Plasma [9]) [%],Drug metabolism (Plasma [10]) [%],Drug metabolism (Plasma [11]) [%],Drug metabolism (Plasma [12]) [%],Drug metabolism (Plasma [13]) [%]
O=C(O)/C=C/c1ccc(-c2ccc(OC(=O)NCC(=O)O)c(C34CC5CC(CC(C5)C3)C4)c2)cc1,> 99,> 99,> 99,Stable,3000,Insoluble,,,,,,,,,
O=C(O)/C=C/c1ccc(-c2ccc(OC(=O)NC3CCN(C(=O)OCc4ccccc4)CC3)c(C34CC5CC(CC(C5)C3)C4)c2)cc1,> 99,> 99,> 99,Stable,5000,Insoluble,,,,,,,,,
CNCCNC(=O)Oc1ccc(-c2ccc(/C=C/C(=O)O)cc2)cc1C12CC3CC(CC(C3)C1)C2.Cl,> 99,69,36,Stable,240,Insoluble,320,92,76,96.23,1.35,99.8,99.94,99.95,17.55
CC(C)C[C@H](NC(=O)Oc1ccc(-c2ccc(/C=C/C(=O)O)cc2)cc1C12CC3CC(CC(C3)C1)C2)C(=O)NCC(=O)O,> 99,> 99,> 99,Stable,3500,Insoluble,,,,,,,,,

# — ChEMBL document CHEMBL1955854, “New retinoid derivatives as back-ups of Adarotene” (Bioorg Med Chem, 2012)
